Columns and labels:
[1] = biological target: T1, Mitogen-activated protein kinase 14 (Homo sapiens, UniProt Q16539); test: Inhibitory activity against Mitogen-activated protein kinase p38 alpha 2 (expressed Escherichia coli) at concentration of 500 nM
How it was run: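 Activated p38 α2 (0.05 µg/well) phosphorylating myelin basic protein (10 µg/well) in 25 mM HEPES pH 7.4, 20 mM MgCl₂, 150 mM NaCl. Compounds were added from 10% DMSO in water. Reactions were started with 10 µM ATP plus 0.2 µCi [γ-33P]ATP per well, run 35 min at 32 °C, and stopped with HCl. Filter-bound ³³P was counted by scintillation.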

[2] = biological target: T1, Mitogen-activated protein kinase 14; test: Inhibitory activity against Mitogen-activated protein kinase p38 alpha 2 expressed in Escherichia coli.
SW1353 = test: Compound was evaluated for its ability to inhibit IL-6 production in SW1353 cells treated with cytokines IL-1 and TNF; format: functional, cell-based; settings: Homo sapiens

T1 sequence (Q16539 whole entry): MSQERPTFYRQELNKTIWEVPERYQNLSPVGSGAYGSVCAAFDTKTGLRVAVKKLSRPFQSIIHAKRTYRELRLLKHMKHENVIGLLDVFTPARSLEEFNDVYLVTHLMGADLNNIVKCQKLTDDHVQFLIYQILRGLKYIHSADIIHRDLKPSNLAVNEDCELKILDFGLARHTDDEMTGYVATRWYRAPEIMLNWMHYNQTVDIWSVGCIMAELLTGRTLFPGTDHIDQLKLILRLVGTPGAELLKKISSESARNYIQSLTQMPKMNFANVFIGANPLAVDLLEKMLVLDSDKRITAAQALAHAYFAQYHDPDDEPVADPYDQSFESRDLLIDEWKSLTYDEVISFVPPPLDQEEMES

SMILES	inhibition [1] [%]	IC50 [2] [nM]	IC50 (SW1353) [nM]
CC(C)c1cc(NC(=O)Nc2cccc(Cl)c2Cl)on1	62	290	–
CC(C)(C)c1cc(NC(=O)Nc2cccc(Cl)c2Cl)on1	93	36	–
CC(=O)Nc1cccc(NC(=O)Nc2cc(C(C)(C)C)on2)c1	18	–	–
CC(C)(C)c1cc(NC(=O)Nc2ccccc2)no1	33	–	–
CC(C)(C)c1cc(NC(=O)Nc2cccc(Cl)c2Cl)no1	88	58	1200
CC(=O)Nc1cccc(NC(=O)Nc2cc(C(C)(C)C)no2)c1	11	–	–
CC(C)(C)c1nnc(NC(=O)Nc2cccc(Cl)c2Cl)s1	1	–	–
CC(C)(C)c1cc(NC(=O)Nc2ccc(Cl)cc2C(F)(F)F)no1	9	–	–
CC(C)(C)c1ccc(NC(=O)Nc2cccc(Cl)c2Cl)s1	82	120	–
CCC(C)(C)c1cc(NC(=O)Nc2cccc(Cl)c2Cl)on1	83	120	–
CC(C)(C)c1cc(NC(=O)Nc2ccc(F)cc2)on1	41	–	–
CC(C)(C)c1cc(NC(=O)Nc2ccc(F)cc2)no1	74	190	–
Cc1c(C(C)C)noc1NC(=O)Nc1cccc(Cl)c1Cl	34	920	–
Cc1c(C(C)(C)C)noc1NC(=O)Nc1cccc(Cl)c1Cl	18	–	–
Cc1cccc(NC(=O)Nc2cc(C(C)(C)C)on2)c1C	54	–	–
CCC(C)(C)c1noc(NC(=O)Nc2cccc(Cl)c2Cl)c1C	18	–	–
Cc1cc(F)ccc1-c1cc(N(C(N)=O)c2c(Cl)cccc2Cl)ccc1CO	–	2	–
Cc1cccc(NC(=O)Nc2cc(C(C)(C)C)no2)c1C	49	–	–
CCCCc1cc(NC(=O)Nc2cccc(Cl)c2Cl)on1	33	1100	–

The next lines start with results.

inhibition [1] [%]	IC50 [2] [nM]	SMILES	IC50 (SW1353) [nM]
20	–	CC(=O)Nc1ccc(NC(=O)Nc2cc(C(C)(C)C)no2)cc1	–
68	260	CC(C)(C)c1cc(NC(=O)Nc2ccc(Cl)cc2)on1	–
9	–	O=C(Nc1cc(C23CC4CC(CC(C4)C2)C3)no1)Nc1cccc(Cl)c1Cl	–
77	200	CC(C)(C)c1cc(NC(=O)Nc2ccc(C(F)(F)F)cc2)on1	–
57	370	O=C(Nc1cc(C2CCC2)no1)Nc1cccc(Cl)c1Cl	–
81	120	CC(C)(C)Cc1cc(NC(=O)Nc2cccc(Cl)c2Cl)on1	–
39	–	CC(C)(C)c1cc(NC(=O)Nc2ccc(C(F)(F)F)cc2)no1	–
–	710	CC(C)(C)c1cc(NC(=O)Nc2cc(Br)cc(Br)c2)no1	–
4	–	Cc1cc(NC(=O)Nc2cccc(Cl)c2Cl)on1	–
36	–	CC(C)(C)c1cc(NC(=O)Nc2ccccc2C(F)(F)F)no1	–
76	160	CC(C)(C)c1cc(NC(=O)Nc2cccc(Cl)c2Cl)cs1	–
14	–	CC(=O)Nc1ccc(NC(=O)Nc2cc(C(C)(C)C)on2)cc1	–
62	220	CC(C)(C)c1cc(NC(=O)Nc2ccc(Cl)c(Cl)c2)on1	–
